The values below come from ChEMBL document CHEMBL4325828, “The Design, Synthesis, and Characterizations of Spore Germination Inhibitors Effective against an Epidemic Strain of Clostridium difficile” (J Med Chem, 2018).

Structures are written as SMILES.

The experiment has as its system Clostridioides difficile. Nature of the experiment: Antibacterial activity against Clostridium difficile R20291 assessed as inhibition of spore germination by measuring heat activated spore germination levels at 125 uM in presence of 6 mM taurocholate and 12 mM glycine measured every minute for 2 hrs by standard optical density assay relative to control. In kind it is functional. On the set-up: scale not given: the % may be the effect or the level left. In short, it runs like this: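 R20291 spores were screened at a single 125 µM concentration, with germination followed as the fall in absorbance at 580 nm. Compounds not soluble at 125 µM by visual inspection were discarded. Inhibition is relative to untreated spore samples.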

On to `C[C@H](CCC(=O)Nc1cccc(S(=O)(=O)O)c1)[C@H]1CC[C@H]2[C@@H]3[C@H](O)C[C@@H]4C[C@H](O)CC[C@]4(C)[C@H]3C[C@H](O)[C@]12C`, for which the Activity amounted to 102%. To `C[C@H](CCC(=O)Nc1ccc(NC(=O)OC(C)(C)C)cc1)[C@H]1CC[C@H]2[C@@H]3[C@H](O)C[C@@H]4C[C@H](O)CC[C@]4(C)[C@H]3C[C@H](O)[C@]12C` belongs 100%; to `C[C@H](CCC(=O)NCc1ccccc1)[C@H]1CC[C@H]2[C@@H]3[C@H](O)C[C@@H]4C[C@H](O)CC[C@]4(C)[C@H]3C[C@H](O)[C@]12C`, 70%; to `C[C@H](CCC(=O)NCCCO)[C@H]1CC[C@H]2[C@@H]3[C@H](O)C[C@@H]4C[C@H](O)CC[C@]4(C)[C@H]3C[C@H](O)[C@]12C`, 92%. Turning to `C[C@H](CCC(=O)NCCC#N)[C@H]1CC[C@H]2[C@@H]3[C@H](O)C[C@@H]4C[C@H](O)CC[C@]4(C)[C@H]3C[C@H](O)[C@]12C`, the Activity is recorded as 112%. Regarding `C[C@H](CCC(=O)NCCCN)[C@H]1CC[C@H]2[C@@H]3[C@H](O)C[C@@H]4C[C@H](O)CC[C@]4(C)[C@H]3C[C@H](O)[C@]12C.Cl`, the Activity is 124%. The same measure for `C[C@H](CCC(=O)NCc1ccc([N+](=O)[O-])cc1)[C@H]1CC[C@H]2[C@@H]3[C@H](O)C[C@@H]4C[C@H](O)CC[C@]4(C)[C@H]3C[C@H](O)[C@]12C`: 88%; for `C[C@H](CCC(=O)NCCCCNC(=O)OC(C)(C)C)[C@H]1CC[C@H]2[C@@H]3[C@H](O)C[C@@H]4C[C@H](O)CC[C@]4(C)[C@H]3C[C@H](O)[C@]12C`: 117%; for `C[C@H](CCC(=O)NCCN1C(=O)c2ccccc2C1=O)[C@H]1CC[C@H]2[C@@H]3[C@H](O)C[C@@H]4C[C@H](O)CC[C@]4(C)[C@H]3C[C@H](O)[C@]12C`: 78%. The same measure for `C[C@H](CCC(=O)Nc1cccc(NC(=O)OC(C)(C)C)c1)[C@H]1CC[C@H]2[C@@H]3[C@H](O)C[C@@H]4C[C@H](O)CC[C@]4(C)[C@H]3C[C@H](O)[C@]12C`: 89%. As for `COc1ccc(CCNC(=O)CC[C@@H](C)[C@H]2CC[C@H]3[C@@H]4[C@H](O)C[C@@H]5C[C@H](O)CC[C@]5(C)[C@H]4C[C@H](O)[C@]23C)c(OC)c1`, the Activity came out at 101%.

For the compound `C[C@H](CCC(=O)NCCc1cccs1)[C@H]1CC[C@H]2[C@@H]3[C@H](O)C[C@@H]4C[C@H](O)CC[C@]4(C)[C@H]3C[C@H](O)[C@]12C`, the Activity came to 93%.

In the case of `COc1cc(CNC(=O)CC[C@@H](C)[C@H]2CC[C@H]3[C@@H]4[C@H](O)C[C@@H]5C[C@H](O)CC[C@]5(C)[C@H]4C[C@H](O)[C@]23C)cc(OC)c1`, the Activity was 99%.

`COc1ccc(NC(=O)CC[C@@H](C)[C@H]2CC[C@H]3[C@@H]4[C@H](O)C[C@@H]5C[C@H](O)CC[C@]5(C)[C@H]4C[C@H](O)[C@]23C)cc1`: the Activity amounted to 79%.

For `C[C@H](CCC(=O)NCc1cccnc1)[C@H]1CC[C@H]2[C@@H]3[C@H](O)C[C@@H]4C[C@H](O)CC[C@]4(C)[C@H]3C[C@H](O)[C@]12C`, the Activity was 94%. With `CCOC(=O)CCCNC(=O)CC[C@@H](C)[C@H]1CC[C@H]2[C@@H]3[C@H](O)C[C@@H]4C[C@H](O)CC[C@]4(C)[C@H]3C[C@H](O)[C@]12C`, the Activity is recorded as 95%. With `C[C@H](CCC(=O)Nc1ccc(N)cc1)[C@H]1CC[C@H]2[C@@H]3[C@H](O)C[C@@H]4C[C@H](O)CC[C@]4(C)[C@H]3C[C@H](O)[C@]12C.Cl`, the Activity is listed as 82%. On to `C[C@H](CCC(=O)NCC(c1ccccc1)c1ccccc1)[C@H]1CC[C@H]2[C@@H]3[C@H](O)C[C@@H]4C[C@H](O)CC[C@]4(C)[C@H]3C[C@H](O)[C@]12C`, for which the Activity came to 101%. As for `C[C@H](CCC(=O)NCCN1CCCC1)[C@H]1CC[C@H]2[C@@H]3[C@H](O)C[C@@H]4C[C@H](O)CC[C@]4(C)[C@H]3C[C@H](O)[C@]12C`, the Activity was found to be 101%. Consider `C[C@H](CCC(=O)NCc1ccc(N)cc1)[C@H]1CC[C@H]2[C@@H]3[C@H](O)C[C@@H]4C[C@H](O)CC[C@]4(C)[C@H]3C[C@H](O)[C@]12C`, for which the Activity was 104%. For `C[C@H](CCC(=O)NCCc1ccccc1)[C@H]1CC[C@H]2[C@@H]3[C@H](O)C[C@@H]4C[C@H](O)CC[C@]4(C)[C@H]3C[C@H](O)[C@]12C`, the Activity was determined as 104%. The same measure for `CCOC(=O)c1ccc(NC(=O)CC[C@@H](C)[C@H]2CC[C@H]3[C@@H]4[C@H](O)C[C@@H]5C[C@H](O)CC[C@]5(C)[C@H]4C[C@H](O)[C@]23C)cc1`: 105%; for `C[C@H](CCC(=O)NCCCCN)[C@H]1CC[C@H]2[C@@H]3[C@H](O)C[C@@H]4C[C@H](O)CC[C@]4(C)[C@H]3C[C@H](O)[C@]12C.Cl`: 104%; for `C[C@H](CCC(=O)NCCCN1C(=O)C(=O)c2ccccc21)[C@H]1CC[C@H]2[C@@H]3[C@H](O)C[C@@H]4C[C@H](O)CC[C@]4(C)[C@H]3C[C@H](O)[C@]12C`: 95%. As for `COC(=O)C(NC(=O)CC[C@@H](C)[C@H]1CC[C@H]2[C@@H]3[C@H](O)C[C@@H]4C[C@H](O)CC[C@]4(C)[C@H]3C[C@H](O)[C@]12C)C(C)C` (stereo not given in full), the Activity was found to be 100%. To `C[C@H](CCC(=O)NCc1ccc(S(N)(=O)=O)cc1)[C@H]1CC[C@H]2[C@@H]3[C@H](O)C[C@@H]4C[C@H](O)CC[C@]4(C)[C@H]3C[C@H](O)[C@]12C` belongs 109%; to `COc1ccc(CNC(=O)CC[C@@H](C)[C@H]2CC[C@H]3[C@@H]4[C@H](O)C[C@@H]5C[C@H](O)CC[C@]5(C)[C@H]4C[C@H](O)[C@]23C)c(OC)c1`, 85%; to `C[C@H](CCC(=O)Nc1cccc(C(N)=O)c1)[C@H]1CC[C@H]2[C@@H]3[C@H](O)C[C@@H]4C[C@H](O)CC[C@]4(C)[C@H]3C[C@H](O)[C@]12C`, 85%. On to `CCOC(=O)c1cccc(NC(=O)CC[C@@H](C)[C@H]2CC[C@H]3[C@@H]4[C@H](O)C[C@@H]5C[C@H](O)CC[C@]5(C)[C@H]4C[C@H](O)[C@]23C)c1`, for which the Activity stood at 109%. On to `C[C@H](CCC(=O)NCc1ccccc1N)[C@H]1CC[C@H]2[C@@H]3[C@H](O)C[C@@H]4C[C@H](O)CC[C@]4(C)[C@H]3C[C@H](O)[C@]12C`, for which the Activity came to 95%.
